Published values of several laboratories.
Protocols differ between the studies behind these lines.
Sample: plasma

Cc1nc(Nc2ncc(C(=O)Nc3c(C)cccc3Cl)s2)cc(N2CCN(CCO)CC2)n1 — Cmax (human; oral, 65 mg/m², multiple doses, twice daily, steady state, patients): 168 ng/mL
CC(C)n1cc(C#N)c2cc(-n3cc(C(=O)O)cn3)ccc21 — Cmax (human; oral, 200 mg, single dose, fasted, healthy volunteers): 8770 ng/mL
N#CN1C[C@H](n2nc(-c3ccc(Oc4ccc(Cl)cn4)cc3)c(C(N)=O)c2N)CCC12CC2 — Cmax (human; oral, 600 mg, single dose, fasted): 1120 ng/mL
COc1ccc(-n2nc(C(N)=O)c3c2C(=O)N(c2ccc(N4CCCCC4=O)cc2)CC3)cc1 — Cmax (human; oral, 10 mg, healthy volunteers): 261 ng/mL
COc1ccc([C@@H]2CN(C(=O)[C@@H](O)CO)C[C@@]2(C)[C@@H](C)O)cc1OC1CN(c2ccc(C)cn2)C1 — Cmax (human; oral, 0.1 mg, single dose, healthy volunteers): 8.8 ng/mL
COc1cc(C(=O)NC2CCN(C)CC2)c(F)cc1Nc1ncc(C(F)(F)F)c(Oc2cccc3c2C(=O)N(C)C3)n1 — Cmax (human; oral, 100 mg, single dose, patients): 1320 nM
COc1cc2c(cc1OC)CN(CCc1ccc(NC(=O)c3cc(OC)c(OC)cc3NC(=O)c3cnc4ccccc4c3)cc1)CC2 — Cmax (human; intravenous, 2 mg/kg, patients): 2500 nM
CNC(=O)c1cc(Oc2ccc(NC(=O)Nc3cc(C(C)(C)C)nn3-c3ccc4ncccc4c3)c(F)c2)ccn1 — Cmax (human; oral, 200 mg, multiple doses, twice daily): 377 ng/mL
CCCOc1ccc([C@H]2CNC(=O)N2c2ccc3[nH]cnc3c2)cc1 — Cmax (human; oral, 200 mg, single dose, fed, healthy volunteers): 565 ng/mL
CCCCC1=NC2(CCCC2)C(=O)N1Cc1ccc(-c2ccccc2S(=O)(=O)Nc2noc(C)c2C)c(COCC)c1 — Cmax (human; oral, 800 mg, single dose, fed, healthy volunteers): 16200 ng/mL
Cc1ccc(C(=O)N(CCCN)[C@@H](c2oc3cc(Cl)ccc3c(=O)c2Cc2ccccc2)C(C)C)cc1 — Cmax (human; intravenous, 4 mg/m², single dose, patients, infusion): 489 ng/mL
CO[C@H]1/C=C\C=C(/C)C(=O)NC2=CC(=O)C(NCCN(C)C)=C(C[C@@H](C)C[C@H](OC)[C@H](O)[C@@H](C)/C=C(\C)[C@@H]1OC(N)=O)C2=O — Cmax (human; intravenous, 12 mg/m², patients, infusion): 196 ng/mL
CCc1nc2c(C)cc(N3CCN(CC(=O)N4CC(O)C4)CC3)cn2c1N(C)c1nc(-c2ccc(F)cc2)c(C#N)s1 — Cmax (human; oral, 300 mg, fed, healthy volunteers): 3300 ng/mL
C[C@@H](Oc1ccc(S(C)(=O)=O)cc1C(=O)N1C[C@@H]2C[C@]2(c2cc(C(F)(F)F)on2)C1)C(F)(F)F — Cmax (human; oral, 25 mg, fed, tablet): 312 nM
CO[C@@H]1[C@H](OC(=O)N2CC(CCN3CCOCC3)C2)CC[C@]2(CO2)[C@H]1[C@@]1(C)O[C@@H]1CC=C(C)C — Cmax (human; subcutaneous, 4.8 mg, single dose, healthy volunteers): 18.7 ng/mL
FC(F)(F)c1ccc(CNc2ccc(Cc3c[nH]c4ncc(Cl)cc34)cn2)cn1 — Cmax (human; oral, 1600 mg, multiple doses, patients): 8770 ng/mL
CCOc1ccc(Cc2cc([C@@H]3S[C@H](CO)[C@@H](O)[C@H](O)[C@H]3O)c(OC)cc2C)cc1 — Cmax (male human; oral, 5 mg, single dose, fasted, healthy volunteers): 208 ng/mL
O=C(/C=C/c1cccc(S(=O)(=O)Nc2ccccc2)c1)NO — Cmax (human; intravenous, 1800 mg/m², patients): 76800 ng/mL
NS(=O)(=O)NCCNc1nonc1C(=NO)Nc1ccc(F)c(Br)c1 — Cmax (human; oral, 300 mg, multiple doses, twice daily, steady state, patients): 2480 nM
Br.Cc1ccc(Sc2ccccc2N2CCNCC2)c(C)c1 — Cmax (human; oral, 20 mg, multiple doses, steady state, healthy volunteers): 33 ng/mL
Oc1cc(O)c2c(c1)O[C@@H](c1ccc(O)c(O)c1)[C@@H](O)C2 — Cmax (human; oral, 30 mg, single dose): 0.7 ng/mL
CC(C)(Sc1ccncc1-c1ccc(C#N)c2ccccc12)C(=O)O — Cmax (male human; oral, 20 mg, single dose, fed, healthy volunteers): 181 ng/mL
O=C(Nc1c(Cl)cncc1Cl)c1ccc(OC(F)F)c(OCC2CC2)c1 — Cmax (human; oral, 0.375 mg, multiple doses, once daily, steady state): 11.4 ng/mL
Cn1cc(-c2ccc(S(=O)(=O)[C@@H]3C[C@@H](C(=O)NC4(C#N)CC4)N(C(=O)C4(C(F)(F)F)CC4)C3)c(C(F)(F)F)c2)cn1 — Cmax (human; oral, 10 mg, single dose, fasted, healthy volunteers): 81.3 ng/mL
COCCOc1cnc2ccn([C@H](C)c3nnc4c(F)cc(-c5cnn(C)c5)cn34)c(=O)c2c1 — Cmax (human; oral, 50 mg, multiple doses, once daily, patients): 730 ng/mL
Nc1cc(C(F)(F)F)c(-c2cc(N3CCOCC3)nc(N3CCOCC3)n2)cn1 — Cmax (human; oral, 25 mg/day, patients): 289 ng/mL
CO[C@H]1CC[C@H](N2C(=O)CNc3ncc(-c4ccc(C(C)(C)O)nc4)nc32)CC1 — Cmax (human; oral, 60 mg, multiple doses, patients): 480 ng/mL
C/C(=C\c1csc(C)n1)[C@@H]1C[C@@H]2O[C@]2(C)CCC[C@H](C)[C@H](O)[C@@H](C)C(=O)C(C)(C)[C@@H](O)CC(=O)N1 — Cmax (human; intravenous, 20 mg/m², patients): 249 ng/mL
Cn1c(=O)oc2ccc(-c3ccc(C[C@@H](C#N)NC(=O)[C@@H]4CNCCCO4)cc3)cc21 — Cmax (male human; oral, 35 mg, single dose, healthy volunteers): 668 nM
C#Cc1cccc(Nc2ncnc3cc(OCCOC)c(OCCOC)cc23)c1 — Cmax (human; oral, 50 mg, patients): 1170 nM
C[C@@]1(c2cc(NC(=O)c3ccc(C#N)cn3)ccc2F)C=CSC(N)=N1 — Cmax (human; oral, 1 mg, single dose): 5.62 ng/mL
CNCc1ccc(-c2[nH]c3cc(F)cc4c3c2CCNC4=O)cc1 — Cmax (human; oral, 600 mg, multiple doses, twice daily, steady state): 2650 ng/mL
CS(=O)(=O)CCNCc1ccc(-c2ccc3ncnc(Nc4ccc(OCc5cccc(F)c5)c(Cl)c4)c3c2)o1 — Cmax (human; oral, 500 mg, multiple doses, twice daily, steady state, patients): 2370 ng/mL
CCn1c(=O)c(-c2cc(NC(=O)Nc3ccccc3)c(F)cc2Br)cc2cnc(NC)cc21 — Cmax (human; oral, 30 mg, single dose, patients): 133 ng/mL
O=C(O)C[C@H](O)C[C@H](O)/C=C/c1c(C2CC2)nc2ccccc2c1-c1ccc(F)cc1 — Cmax (human; oral, 2 mg, single dose, fasted, healthy volunteers, tablet): 36.4 ng/mL
CC(C)(O)c1ccccc1-c1ccc2[nH]c(/C=C/c3ccc(C(F)(F)F)cc3)nc2c1 — Cmax (male human; oral, 5 mg, single dose, fasted, healthy volunteers): 29.6 ng/mL
CC(C)(C(=O)N1CCOc2c(C#N)cncc2C1)C(F)F — Cmax (human; oral, 20 mg, multiple doses, once daily): 250 ng/mL
